NPY2 pot ag – NPY-Y2 potentiators or agonists, primary screen, cell-based | cells expressing NPY-Y2, potentiator/agonist read-out | activation, % at 3.6 µM | 220,000 compounds, 0.45% hits | Neuropeptide Y receptor type 2 (Homo sapiens), P49146; in the data active = activation above about 27%;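 note: cells stimulated with NPY near EC25 plus isoproterenol at EC100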
Target sequence (P49146 whole entry, looked up): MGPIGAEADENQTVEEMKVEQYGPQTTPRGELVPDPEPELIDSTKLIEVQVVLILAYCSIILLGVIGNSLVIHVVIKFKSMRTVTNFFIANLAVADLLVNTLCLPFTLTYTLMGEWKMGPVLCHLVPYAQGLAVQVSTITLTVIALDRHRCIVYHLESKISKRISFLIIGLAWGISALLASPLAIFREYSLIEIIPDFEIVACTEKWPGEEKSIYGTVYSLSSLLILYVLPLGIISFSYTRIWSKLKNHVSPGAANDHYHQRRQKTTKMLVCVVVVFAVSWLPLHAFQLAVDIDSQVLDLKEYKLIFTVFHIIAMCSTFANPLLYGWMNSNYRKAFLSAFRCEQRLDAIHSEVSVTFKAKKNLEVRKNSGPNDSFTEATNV
PGE2 EP2 inh – human EP2 receptor antagonists, primary screen, TR-FRET cAMP, C6 glioma cells; C6 glioma cells expressing human EP2; cells stimulated with saturating PGE2; inhibition, % at 25 µM; 260,000 compounds, 0.52% hits; AID 1422, 2008;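 active = percent inhibition above 40 after rounding to a whole number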;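 note: rat C6 glioma host cells with rolipram phosphodiesterase inhibitor present; the protocol text gives 20 µM as final concentration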
Target sequence (P43116 whole entry, looked up): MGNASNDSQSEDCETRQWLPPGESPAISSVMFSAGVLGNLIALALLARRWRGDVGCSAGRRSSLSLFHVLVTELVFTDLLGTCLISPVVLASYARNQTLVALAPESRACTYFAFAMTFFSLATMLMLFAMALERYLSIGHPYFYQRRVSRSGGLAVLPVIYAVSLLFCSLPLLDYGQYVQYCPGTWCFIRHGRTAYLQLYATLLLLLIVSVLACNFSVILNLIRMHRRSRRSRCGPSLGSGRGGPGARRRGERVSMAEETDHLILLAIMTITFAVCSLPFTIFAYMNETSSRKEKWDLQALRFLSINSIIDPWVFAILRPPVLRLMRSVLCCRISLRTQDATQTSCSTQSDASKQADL
NPY Y2 blocker – NPY-Y2 receptor antagonists, primary screen, cell-based; Neuropeptide Y receptor type 2 (Homo sapiens), P49146; NPY-Y2 expressing cells, antagonist mode; inhibition, % at 2.7 µM; 140,000 compounds, 0.99% hits; in the data active = inhibition above about 17%
NPY-Y1 antag – NPY-Y1 receptor antagonists, primary screen, cell-based; Neuropeptide Y receptor type 1 (Homo sapiens), P25929; HEK293-CNG Y1 cells, membrane potential fluorescence; NPY at EC95, then isoproterenol; inhibition, % at 3.6 µM; 200,000 compounds, 1% hits;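 active = inhibition above the campaign mean inhibition of all tested compounds plus 3 SD, cut at about 20% in these data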
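Test system – HEK293 Y1/CNG channel cell line · Also added – NPY agonist 25 nM, then isoproterenol 1 µM plus Ro 20-1724 25 µM · Compound dosing – one concentration, 3.6 µM, in 0.4% DMSO · Schedule – compound incubation 1 h at room temperature, readout 45 min post-stimulation · Technique – fluorescence, membrane potential probe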
EP2 mod – EP2 receptor modulators, cAMP readout, primary screen, cell-based, HTRF cAMP, PGE2 stimulation. EP2-expressing cells, cAMP HTRF FRET, PGE2 co-stimulation. induction, % at 25 µM. AID 940, 2007. 260,000 compounds, 0.83% hits;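 active = compounds whose cAMP rise, as percent of the full-agonist control response, exceeds 60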;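 note: rat C6 glioma line stably carrying human EP2 under a CMV promoter; the protocol text gives 20 µM as final concentration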
NPY1 pot ag – NPY-Y1 receptor potentiators or agonists, primary screen, cell-based; AID 1304, 2008; activation, % at 3.6 µM; 220,000 compounds, 0.37% hits; NPY-Y1 expressing cells, potentiator/agonist activation; in the data active = activation above about 33%, passing the limit was not always enough;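 note: cells stimulated with NPY at EC10 then isoproterenol at EC100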
NPY-Y2 pot conf – NPY-Y2 potentiators or agonists, confirmation, cell-based | 450 compounds, 20% hits | shares compounds with NPY2 pot ag | AID 1539, 2009 | cell-based NPY-Y2 potentiator/agonist assay | activation, % at 3.6 µM; in the data active = activation above about 33%
NPY-Y1 potentiator – NPY-Y1 potentiators or agonists, counter-screen for NPY-Y2 potentiator project, cell-based, fluorescence | shares compounds with NPY2 pot ag | Y1 HEK293-CNG cells, membrane potential fluorescence | activation, % at 3.6 µM | 450 compounds, 20% hits | AID 1651, 2009; in the data active = activation above about 45%;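 note: cells stimulated with submaximal NPY then isoproterenol with phosphodiesterase inhibitor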
NPY-Y1 agonist 2 – NPY-Y1 direct agonists, selectivity assay for NPY-Y2 potentiator project, cell-based, fluorescence | AID 1702, 2009 | activation, % at 3.6 µM | shares compounds with NPY2 pot ag | HEK293 Y1-CNGC, membrane potential fluorescence, agonism | 450 compounds, 37% hits;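 active = activation above the mean of DMSO-only control wells plus 3 SD, cut at about 18% in these data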;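 note: cells stimulated with 1 µM isoproterenol plus the PDE inhibitor Ro 20-1724; Y1 agonists lower the membrane potential dye signal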
CNGC inh – CNGC cAMP sensor activity inhibitors, counter-screen for NPY-Y2 potentiator project, cell-based, HEK293-CNG parental, membrane potential fluorescence; 450 compounds, 32% hits; shares compounds with NPY2 pot ag; isoproterenol cAMP; inhibition, % at 3.6 µM;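 active = inhibition above the control-well mean plus 3 SD of those wells, cut at about 22% in these data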
NPY-Y2 ag 2 – NPY-Y2 direct agonists, counter-screen for NPY-Y2 potentiator project, cell-based, fluorescence; shares compounds with NPY2 pot ag; 450 compounds, 56% hits; AID 1710, 2009; HEK293 Y2/CNGC cells, membrane potential fluorescence, agonist mode; activation, % at 3.6 µM;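 active = activation above the mean of solvent-only control wells plus 3 SD, cut at about 10% in these data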;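 note: cells stimulated by isoproterenol with no NPY added so direct agonism is tested; agonism lowers probe fluorescence through less cAMP and CNG channel opening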
Hits are given with their value; i = inactive; nt = no result given. Most compounds without a hit are left out; they make up all but 2.8% or so of the library.

SMILES	NPY2 pot ag	PGE2 EP2 inh	NPY Y2 blocker	NPY-Y1 antag	EP2 mod	NPY1 pot ag	NPY-Y2 pot conf	NPY-Y1 potentiator	NPY-Y1 agonist 2	CNGC inh	NPY-Y2 ag 2
O=C(N/N=C\c1ccc(Cl)cc1)C1=NOC2COC3(CCN(c4ccc([N+](=O)[O-])cc4)CC3)OCC12 (centres undefined)	45.2	i	nt	nt	i	i	i	i	i	i	27.0
COc1ccc(NC(=S)NC(NC(=O)c2cccc(Cl)c2)C(Cl)(Cl)Cl)c([N+](=O)[O-])c1 (centres undefined)	36.9	i	i	i	i	i	i	i	19.9	i	33.3
Cc1cccc2sc(NC(=O)C3CCN(S(=O)(=O)c4cc([N+](=O)[O-])ccc4Cl)CC3)nc12	40	i	i	i	i	i	i	i	24	i	41
CCn1cc(CNC(=O)CCSc2nc(-c3ccc(OC)cc3)cc(C(F)(F)F)n2)c(C)n1	nt	i	nt	nt	i	nt	nt	nt	nt	nt	nt
N#C/C(=C(/O)c1cccc(F)c1)c1nc2ccccc2s1	103	i	nt	nt	i	i	i	i	i	i	i
CCOC(=O)c1c(C)[nH]c(C(=O)COC(=O)c2ccc(O)cc2)c1C	45	i	nt	nt	i	i	i	i	i	i	i
COCCNC(=O)CN1C(=O)CSc2cc(S(=O)(=O)N3CCCCCC3)ccc21	97	i	i	i	nt	i	i	i	i	i	i
CCC(c1nnnn1C(C)(C)CC)N1CCN(c2cccc(C)c2C)CC1 (centres undefined)	nt	i	nt	nt	i	nt	nt	nt	nt	nt	nt
CCC(C)(C)NC(=O)C(c1cccn1C)N(Cc1ccccc1)C(=O)Cn1nnc2ccccc21 (centres undefined)	61	i	i	i	i	i	i	i	i	i	i
O=C(/C=C/c1cccc(C(F)(F)F)c1)Nc1cccc(C(F)(F)F)c1	36	i	i	i	i	i	i	i	25	33	16
COC(=O)c1ccccc1NC(=O)/C=C/c1ccco1	33	i	i	i	i	i	41	50	56	35	48
COc1ccccc1N1CCN(c2nnnn2-c2ccccc2)CC1	nt	i	nt	nt	i	nt	nt	nt	nt	nt	nt
Oc1ccc(Cl)cc1Cc1cc(Cl)ccc1O	62.2	i	i	i	i	i	39.3	i	36.1	28.4	32.2
COC(=O)c1ccc(NC(=O)CN(c2ccc(C)cc2)S(=O)(=O)c2c(C)nn(C)c2C)cc1	40	i	i	i	i	i	i	i	48	35	36
Cc1ccc(S(=O)(=O)NCC2COc3ccccc3O2)cc1 (centres undefined)	i	i	i	i	i	i	nt	nt	nt	nt	nt
COCCN=c1scc(-c2cc(OC)ccc2OC)n1/N=C/c1c[nH]c2ccccc12	33	i	i	i	i	i	33	49	46	37	36
CCNC(=O)c1cc2c(=O)n3cc(C)ccc3nc2n(CCc2ccccc2)c1=N	nt	i	nt	nt	i	nt	nt	nt	nt	nt	nt
Cc1ccc2cc3cc(C(=O)NCCCN4CCCCCC4)oc3nc2c1	i	nt	i	i	i	i	nt	nt	nt	nt	nt
Cc1ccc(Nc2nc(-c3ccncc3)cs2)cc1	36	i	nt	i	i	i	35	48	60	49	46
CCOc1ccc(-n2c(SCC(=O)Nc3cccc(F)c3)nnc2-c2cccnc2)cc1	nt	i	nt	nt	i	nt	nt	nt	nt	nt	nt
COc1ccc(-c2nsc3c(N4CCN(S(C)(=O)=O)CC4)ncnc23)cc1	nt	i	nt	nt	i	nt	nt	nt	nt	nt	nt
Fc1ccc(Nc2nc(-c3cccnc3)cs2)cc1	34	i	nt	i	i	i	35	58	59	43	43
Cc1nc2c(c(=O)[nH]1)CCN(Cc1c(C)oc3ccccc13)C2	nt	i	nt	nt	i	nt	nt	nt	nt	nt	nt
Cc1nn(Cc2ccc(Cl)cc2)c(C)c1NC(=O)CSc1n[nH]c(C)c1[N+](=O)[O-]	29	i	i	i	i	i	i	i	i	i	27
CS(=O)(=O)N1CCc2cc(-c3csc(NC(=O)Cc4cccs4)n3)ccc21	36	i	i	i	i	i	i	i	i	i	i
SMILES	NPY2 pot ag	PGE2 EP2 inh	NPY Y2 blocker	NPY-Y1 antag	EP2 mod	NPY1 pot ag	NPY-Y2 pot conf	NPY-Y1 potentiator	NPY-Y1 agonist 2	CNGC inh	NPY-Y2 ag 2
CCOCC(=O)Nc1ccccc1C(=O)OCC	i	i	i	i	i	i	nt	nt	nt	nt	nt
COc1cc(/C=C(\C#N)c2nc3ccc(C)cc3[nH]2)c([N+](=O)[O-])cc1OC	i	i	i	i	i	i	nt	nt	nt	nt	nt
Cc1nn(-c2ccccc2)c2sc(C(=O)NC3CC3)cc12	45	i	i	i	i	i	i	i	i	i	i
CC(C)(C)N(Cc1cc2ccccc2[nH]c1=O)C(=O)c1cccnc1	85	i	i	i	i	i	i	i	i	i	i
O=C(NC1CCCC1)C(c1ccccc1)N(Cc1cccs1)C(=O)c1ccco1 (centres undefined)	nt	i	nt	nt	i	nt	nt	nt	nt	nt	nt
Cc1ccc(NC2=Nc3ccccc3CS2)cc1	36	i	i	i	i	i	i	i	i	i	i
